# Reference: ChEMBL document CHEMBL3763152, “Synthesis and evaluation of orally active small molecule HIV-1 Nef antagonists” (Bioorg Med Chem Lett, 2016)
# Activity calls are given as the source filed them. No cut-off for these calls is given here.
# Columns and labels:
# [1] = Binding affinity to recombinant HIV1 Nef by SPR assay; parameters: species or system Human immunodeficiency virus 1
# Procedure, shortened: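 Recombinant purified Nef was immobilized on a CM5 chip, and compound was injected over a concentration range in triplicate. Binding isotherms were fitted with a heterogeneous ligand model, and KD was taken from the kinetic constants of the higher-affinity component. No binding means none seen at >50 μM compound.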
# [2] = system: Human immunodeficiency virus 1; assay: Antiviral activity against HIV1 NL4-3 infected in TZM-bl cells incubated for 3 hrs measured after 48 hrs by luciferase reporter gene assay; format: functional, organism-based; settings: Human immunodeficiency virus 1, NL4-3, TZM-bl
# Procedure, shortened: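 TZM-bl reporter cells carry a luciferase gene driven by the HIV-1 LTR. Cells were infected short-term with HIV-1, and Nef-dependent infectivity was read out by luciferase. IC50 was derived from this read-out.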
# [3] = Cytotoxicity against human TZM-bl cells by Cell Titer Blue assay; format: cell-based
# Procedure, shortened: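 TZM-bl reporter cells were treated with compound and viability was read by Cell Titer Blue. CC50 is the concentration giving 50% loss of viability.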
# [4] = system: Human immunodeficiency virus 1; assay: Binding affinity to recombinant HIV1 Nef N126A mutant at 10 uM by SPR assay
# Procedure, shortened: (§1)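 Wild-type, N126A and N126Q Nef were expressed in bacteria and purified to homogeneity. Each was covalently coupled to a CM5 biosensor chip. Compound was injected at a final 10 μM, in triplicate, and binding was measured by SPR on a Biacore T100.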
# [5] = system: Human immunodeficiency virus 1; assay: Binding affinity to recombinant HIV1 Nef N126Q mutant at 10 uM by SPR assay; procedure, shortened: as §1
# [6] = Tmax in C3H mouse at 10 mg/kg, po administered through solution of 5% N-methyl -2-pyrrolidone and 5% solutol in saline by LC-MS analysis; format: ADME, organism-based; settings: in vivo
# Procedure, shortened: (§2)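 Plasma drug levels measured by LC-MS over time. Tmax, Cmax, AUClast, AUCinf, T1/2, Vss, clearance and %F were derived from the plasma concentration–time data.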
# [7] = Cmax in C3H mouse at 2 mg/kg, iv by LC-MS analysis; format: ADME, organism-based; parameters: dose 2 mg/kg, route intravenous; settings: in vivo; procedure, shortened: as §2
# [8] = Cmax in C3H mouse at 10 mg/kg, po administered through solution of 5% N-methyl -2-pyrrolidone and 5% solutol in saline by LC-MS analysis; format: ADME, organism-based; parameters: dose 10 mg/kg, route oral; settings: in vivo; procedure, shortened: as §2
# [9] = AUClast in C3H mouse at 2 mg/kg, iv by LC-MS analysis; format: ADME, organism-based; parameters: dose 2 mg/kg, route intravenous, time 0 - last; settings: in vivo; procedure, shortened: as §2
# [10] = AUC(last) in C3H mouse at 10 mg/kg, po administered through solution of 5% N-methyl -2-pyrrolidone and 5% solutol in saline by LC-MS analysis; format: ADME, organism-based; parameters: dose 10 mg/kg, time 0 - last, route oral; settings: in vivo; procedure, shortened: as §2
# [11] = AUC(infinity) in C3H mouse at 2 mg/kg, iv by LC-MS analysis; format: ADME, organism-based; parameters: dose 2 mg/kg, time infinity, route intravenous; settings: in vivo; procedure, shortened: as §2
# [12] = AUC(infinity) in C3H mouse at 10 mg/kg, po administered through solution of 5% N-methyl -2-pyrrolidone and 5% solutol in saline by LC-MS analysis; format: ADME, organism-based; parameters: dose 10 mg/kg, route oral, time infinity; settings: in vivo; procedure, shortened: as §2
# [13] = Half life in C3H mouse at 2 mg/kg, iv by LC-MS analysis; format: ADME, organism-based; settings: in vivo; procedure, shortened: as §2
# [14] = Volume of distribution at steady state in C3H mouse at 2 mg/kg, iv by LC-MS analysis; format: ADME, organism-based; settings: in vivo, read-out: Vdss; procedure, shortened: as §2
# [15] = Clearance in C3H mouse at 2 mg/kg, iv by LC-MS analysis; format: ADME, organism-based; settings: in vivo; procedure, shortened: as §2
# [16] = Oral bioavailability in C3H mouse at 10 mg/kg administered through solution of 5% N-methyl -2-pyrrolidone and 5% solutol in saline by LC-MS analysis; format: ADME, organism-based; settings: in vivo; procedure, shortened: as §2
# [17] = system: Mus musculus; assay: Acute toxicity in C3H mouse assessed as overall behavior at 2.5 mg/kg, iv SID for 4 days; format: organism-based; settings: in vivo, 96 h
# [18] = system: Mus musculus; assay: Acute toxicity in C3H mouse assessed as body condition at 2.5 mg/kg, po SID for 4 days; settings: in vivo, 96 h
# [19] = system: Mus musculus; assay: Acute toxicity in C3H mouse assessed as change in body weight at 2.5 mg/kg, po SID for 4 days; settings: in vivo, 96 h
# [20] = system: U-87MG ATCC; assay: Inhibition of Nef-dependent HIV1 NL4-3 replication infected in human U87MG cells expressing CD4 and CXCR4 at 3 uM incubated for 1 hr measured after 4 days by immunoassay; format: cell-based; settings: Human immunodeficiency virus 1
# Procedure, shortened: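 U87MG/CD4/CXCR4 cells received compound at 3 μM final; wild-type or ΔNef HIV-1 NL4-3 was added one hour later. Replication was measured at 4 days as p24 Gag by AlphaLISA ELISA and expressed as percent of DMSO control, mean ± S.E., n=4.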
# [21] = Cytotoxicity against human U87MG cells expressing CD4 and CXCR4 up to 10 uM by Cell Titer Blue assay; format: cell-based; settings: u-87mg atcc
# [22] = system: Mus musculus; assay: Acute toxicity in C3H mouse assessed as change in body weight at 10 mg/kg, po BID for 4 days; format: organism-based; settings: in vivo, 96 h
# [23] = system: Mus musculus; assay: Acute toxicity in C3H mouse assessed as change in body weight at 50 mg/kg, po SID for 5 days; format: organism-based; settings: in vivo, 120 h
# [24] = Tmax in C3H mouse at 10 mg/kg, po administered through suspension of 0.5% w/v sodium-carboxymethyl cellulose with 0.1% v/v Tween80 by LC-MS analysis; format: ADME, organism-based; settings: in vivo; procedure, shortened: as §2
# [25] = Cmax in C3H mouse at 10 mg/kg, po administered through suspension of 0.5% w/v sodium-carboxymethyl cellulose with 0.1% v/v Tween80 by LC-MS analysis; format: ADME, organism-based; parameters: dose 10 mg/kg, route oral; settings: in vivo; procedure, shortened: as §2
# [26] = AUC(last) in C3H mouse at 10 mg/kg, po administered through suspension of 0.5% w/v sodium-carboxymethyl cellulose with 0.1% v/v Tween80 by LC-MS analysis; format: ADME, organism-based; parameters: dose 10 mg/kg, route oral, time 0 - last; settings: in vivo; procedure, shortened: as §2
# [27] = AUC(infinity) in C3H mouse at 10 mg/kg, po administered through suspension of 0.5% w/v sodium-carboxymethyl cellulose with 0.1% v/v Tween80 by LC-MS analysis; format: ADME, organism-based; parameters: dose 10 mg/kg, route oral, time infinity; settings: in vivo; procedure, shortened: as §2
# [28] = system: Mus musculus; assay: Acute toxicity in C3H mouse assessed as body condition at 5 mg/kg, iv SID for 4 days; format: organism-based; settings: in vivo, 96 h
# [29] = system: Mus musculus; assay: Acute toxicity in C3H mouse assessed as body condition at 10 mg/kg, po BID for 4 days; format: organism-based; settings: in vivo, 96 h
# [30] = system: Mus musculus; assay: Acute toxicity in C3H mouse assessed as body condition at 50 mg/kg, po SID for 5 days; format: organism-based; settings: in vivo, 120 h
# [31] = system: Mus musculus; assay: Acute toxicity in C3H mouse assessed as overall behavior at 5 mg/kg, iv SID for 4 days; format: organism-based; settings: in vivo, 96 h
# [32] = system: Mus musculus; assay: Acute toxicity in C3H mouse assessed as overall behavior at 10 mg/kg, po BID for 4 days; format: organism-based; settings: in vivo, 96 h
# [33] = system: Mus musculus; assay: Acute toxicity in C3H mouse assessed as overall behavior at 50 mg/kg, po SID for 5 days; format: organism-based; settings: in vivo, 120 h
# [34] = system: Mus musculus; assay: Acute toxicity in C3H mouse assessed as change in body weight at 5 mg/kg, po SID for 4 days; settings: in vivo, 96 h
# [35] = system: Mus musculus; assay: Acute toxicity in C3H mouse assessed as change in body weight at 100 mg/kg, po SID for 12 days; format: organism-based; settings: in vivo, 288 h
# [36] = system: Mus musculus; assay: Acute toxicity in C3H mouse assessed as body condition at 100 mg/kg, po SID for 12 days; format: organism-based; settings: in vivo, 288 h
# [37] = system: Mus musculus; assay: Acute toxicity in C3H mouse assessed as overall behavior at 100 mg/kg, po SID for 12 days; format: organism-based; settings: in vivo, 288 h
# [38] = system: Human immunodeficiency virus 1; assay: Binding affinity to recombinant HIV1 Nef at >50 uM by SPR assay
Compound,Kd [1] [µM],IC50 [2] [µM],CC50 [3] [µM],Activity [4],Activity [5],Tmax [6] [min],Cmax [7] [ng/mL],Cmax [8] [ng/mL],AUC(0-t) [9] [ng·h/mL],AUC(0-t) [10] [ng·h/mL],AUC(0-inf) [11] [ng·h/mL],AUC(0-inf) [12] [ng·h/mL],half-life [13] [min],Vd [14] [L/kg],clearance [15] [mL/min/kg],bioavailability [16] [%],inhibition [20],Activity [21],Tmax [24] [min],Cmax [25] [ng/mL],also measured
NC(=S)n1nc(-c2ccc([N+](=O)[O-])cc2)c(/N=N/c2cccc(Cl)c2)c1O,0.0819,2.53,10,inactive,inactive,30,3960,418,9780,963,9790,1020,128,0.37,3.41,2,–,–,–,–,Activity [17]: Non-toxic; Activity [18]: Non-toxic; Activity [19]: Non-toxic
NC(=S)n1nc(-c2ccc([N+](=O)[O-])cc2)c(CCc2cccc(Cl)c2)c1O,0.159,0.69,> 10,inactive,inactive,15,4420,2370,2130,6300,2150,6430,–,0.83,13.5,53,Active,Non-toxic,30,5610,Activity [22]: Non-toxic; Activity [23]: Non-toxic; AUC(0-t) [26]: 9030 ng·h/mL; AUC(0-inf) [27]: 9480 ng·h/mL; Activity [28]: Non-toxic; Activity [29]: Non-toxic; Activity [30]: Non-toxic; Activity [31]: Non-toxic; Activity [32]: Non-toxic; Activity [33]: Non-toxic; Activity [34]: Non-toxic
NC(=S)n1nc(-c2ccc([N+](=O)[O-])cc2)c(Cc2cccc(Cl)c2)c1O,0.15,3.54,> 10,inactive,inactive,60,2800,5810,2960,18600,3000,18800,94.8,0.79,8.56,100,Active,Non-toxic,30,3400,Activity [35]: Non-toxic; AUC(0-t) [26]: 10700 ng·h/mL; AUC(0-inf) [27]: 11500 ng·h/mL; Activity [36]: Non-toxic; Activity [37]: Non-toxic
O=[N+]([O-])c1ccc(-c2n[nH]c(O)c2Cc2cccc(Cl)c2)cc1,–,> 10,> 10,–,–,–,–,–,–,–,–,–,–,–,–,–,inactive,Non-toxic,–,–,Activity [38]: inactive
O=[N+]([O-])c1ccc(-c2n[nH]c(O)c2CCc2cccc(Cl)c2)cc1,–,> 10,> 10,–,–,–,–,–,–,–,–,–,–,–,–,–,inactive,Non-toxic,–,–,Activity [38]: inactive
